Test results published in ChEMBL document CHEMBL5376013, “Design, synthesis and biological evaluation of novel morpholinopyrimidine-5-carbonitrile derivatives as dual PI3K/mTOR inhibitors” (RSC Med Chem, 2024).

Legend:
Type in all cases: functional
Settings in all cases: read-out: GI
RXF 393 = assay: Antitumor activity against human RXF 393 cells assessed as growth inhibition at 10 uM relative to control
How it was run: (§1)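 After drug addition, plates were incubated 48 h at 37 °C under 5% CO2. Adherent cells were fixed with cold TCA (10% final, 60 min, 4 °C) and suspension cells with 16% final TCA. Staining used 0.4% SRB in 1% acetic acid, solubilized in 10 mM trizma, read at A515. Percent growth was calculated from time-zero, control and treated absorbances.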

CAKI-1 = assay: Antitumor activity against human CAKI-1 cells assessed as growth inhibition at 10 uM relative to control; how it was run: as §1
DU-145 = assay: Antitumor activity against human DU-145 cells assessed as growth inhibition at 10 uM relative to control; how it was run: as §1
OVCAR-4 = assay: Antitumor activity against human OVCAR-4 cells assessed as growth inhibition at 10 uM relative to control; how it was run: as §1
HCT-15 = assay: Antitumor activity against human HCT-15 cells assessed as growth inhibition at 10 uM relative to control; how it was run: as §1
SF-539 = assay: Antitumor activity against human SF-539 cells assessed as growth inhibition at 10 uM relative to control; how it was run: as §1
786-0 = assay: Antitumor activity against human 786-0 cells assessed as growth inhibition at 10 uM relative to control; how it was run: as §1
SK-MEL-2 = assay: Antitumor activity against human SK-MEL-2 cells assessed as growth inhibition at 10 uM relative to control; how it was run: as §1
SNB-75 = assay: Antitumor activity against human SNB-75 cells assessed as growth inhibition at 10 uM relative to control
How it was run: (§2)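 Drug exposure 48 h at 37 °C, 5% CO2. Adherent cells fixed with cold TCA (10% final), suspension cells with TCA (16% final). Stained with 0.4% SRB in 1% acetic acid, dissolved in 10 mM Tris, A515. Growth relative to time-zero and untreated control.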

HOP-92 = assay: Antitumor activity against human HOP-92 cells assessed as growth inhibition at 10 uM relative to control; how it was run: as §1
UO-31 = assay: Antitumor activity against human UO-31 cells assessed as growth inhibition at 10 uM relative to control; how it was run: as §2
NCI-H23 = assay: Antitumor activity against human NCI-H23 cells assessed as growth inhibition at 10 uM relative to control; how it was run: as §1
SW-620 = assay: Antitumor activity against human SW-620 cells assessed as growth inhibition at 10 uM relative to control; how it was run: as §2
SR = assay: Antitumor activity against human SR cells assessed as growth inhibition at 10 uM relative to control; how it was run: as §2
NCI-H226 = assay: Antitumor activity against human NCI-H226 cells assessed as growth inhibition at 10 uM relative to control; how it was run: as §1
U-251 = assay: Antitumor activity against human U-251 cells assessed as growth inhibition at 10 uM relative to control; how it was run: as §2
COLO 205 = assay: Antitumor activity against human COLO 205 cells assessed as growth inhibition at 10 uM relative to control; how it was run: as §1
OVCAR-3 = assay: Antitumor activity against human OVCAR-3 cells assessed as growth inhibition at 10 uM relative to control; how it was run: as §1
SNB-19 = assay: Antitumor activity against human SNB-19 cells assessed as growth inhibition at 10 uM relative to control; how it was run: as §2
Malme-3M = assay: Antitumor activity against human Malme-3M cells assessed as growth inhibition at 10 uM relative to control; how it was run: as §1
SK-MEL-28 = assay: Antitumor activity against human SK-MEL-28 cells assessed as growth inhibition at 10 uM relative to control; how it was run: as §2
SK-OV-3 = assay: Antitumor activity against human SK-OV-3 cells assessed as growth inhibition at 10 uM relative to control; how it was run: as §2
T47D = assay: Antitumor activity against human T47D cells assessed as growth inhibition at 10 uM relative to control; how it was run: as §2
HOP-62 = assay: Antitumor activity against human HOP-62 cells assessed as growth inhibition at 10 uM relative to control; how it was run: as §1
MOLT-4 = assay: Antitumor activity against human MOLT-4 cells assessed as growth inhibition at 10 uM relative to control; how it was run: as §1
PC-3 = assay: Antitumor activity against human PC-3 cells assessed as growth inhibition at 10 uM relative to control; how it was run: as §1
SF-268 = assay: Antitumor activity against human SF-268 cells assessed as growth inhibition at 10 uM relative to control; how it was run: as §1
ACHN = assay: Antitumor activity against human ACHN cells assessed as growth inhibition at 10 uM relative to control; how it was run: as §1
RPMI-8226 = assay: Antitumor activity against human RPMI-8226 cells assessed as growth inhibition at 10 uM relative to control; how it was run: as §1
CCRF-CEM = assay: Antitumor activity against human CCRF-CEM cells assessed as growth inhibition at 10 uM relative to control; how it was run: as §1
MDA-MB-468 = assay: Antitumor activity against human MDA-MB-468 cells assessed as growth inhibition at 10 uM relative to control; how it was run: as §1
A549 = assay: Antitumor activity against human A549 cells assessed as growth inhibition at 10 uM relative to control; how it was run: as §1
SN12C = assay: Antitumor activity against human SN12C cells assessed as growth inhibition at 10 uM relative to control; how it was run: as §2
NCI/ADR-RES = assay: Antitumor activity against human NCI-ADR-RES cells assessed as growth inhibition at 10 uM relative to control; how it was run: as §1
LOX IMVI = assay: Antitumor activity against human LOX IMVI cells assessed as growth inhibition at 10 uM relative to control; how it was run: as §1
NCI-H522 = assay: Antitumor activity against human NCI-H522 cells assessed as growth inhibition at 10 uM relative to control; how it was run: as §1
HCT-116 = assay: Antitumor activity against human HCT-116 cells assessed as growth inhibition at 10 uM relative to control; how it was run: as §1
KM12 = assay: Antitumor activity against human KM12 cells assessed as growth inhibition at 10 uM relative to control; how it was run: as §1
BT-549 = assay: Antitumor activity against human BT-549 cells assessed as growth inhibition at 10 uM relative to control; how it was run: as §1
K562 = assay: Antitumor activity against human K562 cells assessed as growth inhibition at 10 uM relative to control; how it was run: as §1
UACC-257 = assay: Antitumor activity against human UACC-257 cells assessed as growth inhibition at 10 uM relative to control; how it was run: as §2
HT-29 = assay: Antitumor activity against human HT-29 cells assessed as growth inhibition at 10 uM relative to control; how it was run: as §1
SK-MEL-5 = assay: Antitumor activity against human SK-MEL-5 cells assessed as growth inhibition at 10 uM relative to control; how it was run: as §2
MDA-MB-231 = assay: Antitumor activity against human MDA-MB-231 cells assessed as growth inhibition at 10 uM relative to control; how it was run: as §1
UACC-62 = assay: Antitumor activity against human UACC-62 cells assessed as growth inhibition at 10 uM relative to control; how it was run: as §2
MCF7 = assay: Antitumor activity against human MCF7 cells assessed as growth inhibition at 10 uM relative to control; how it was run: as §1

## Cc1cc(C)n(-c2nc(-c3ccc(Cl)cc3)c(C#N)c(N3CCOCC3)n2)n1
RXF 393
  inhibition of growth at 10 µM: 30.5%
CAKI-1
  inhibition of growth at 10 µM: 28.1%
DU-145
  inhibition of growth at 10 µM: < 1%
OVCAR-4
  inhibition of growth at 10 µM: < 1%
HCT-15
  inhibition of growth at 10 µM: < 1%
SF-539
  inhibition of growth at 10 µM: 16%
786-0
  inhibition of growth at 10 µM: 15.2%
SK-MEL-2
  inhibition of growth at 10 µM: < 1%
SNB-75
  inhibition of growth at 10 µM: 40.1%
HOP-92
  inhibition of growth at 10 µM: 24.7%
UO-31
  inhibition of growth at 10 µM: 45.2%
NCI-H23
  inhibition of growth at 10 µM: 16%
SW-620
  inhibition of growth at 10 µM: < 1%
SR
  inhibition of growth at 10 µM: < 1%
NCI-H226
  inhibition of growth at 10 µM: 14%
U-251
  inhibition of growth at 10 µM: < 1%
COLO 205
  inhibition of growth at 10 µM: 18.9%
OVCAR-3
  inhibition of growth at 10 µM: 12.1%
SNB-19
  inhibition of growth at 10 µM: 14.2%
Malme-3M
  inhibition of growth at 10 µM: < 1%
SK-MEL-28
  inhibition of growth at 10 µM: < 1%
SK-OV-3
  inhibition of growth at 10 µM: 15.2%
T47D
  inhibition of growth at 10 µM: 22.1%
HOP-62
  inhibition of growth at 10 µM: 19.9%
MOLT-4
  inhibition of growth at 10 µM: 13.3%
PC-3
  inhibition of growth at 10 µM: < 1%
SF-268
  inhibition of growth at 10 µM: 14.4%
ACHN
  inhibition of growth at 10 µM: 11.8%
RPMI-8226
  inhibition of growth at 10 µM: 15.4%
CCRF-CEM
  inhibition of growth at 10 µM: < 1%
MDA-MB-468
  inhibition of growth at 10 µM: < 1%
A549
  inhibition of growth at 10 µM: < 1%
SN12C
  inhibition of growth at 10 µM: 12.8%
NCI/ADR-RES
  inhibition of growth at 10 µM: 10.6%
LOX IMVI
  inhibition of growth at 10 µM: 20.1%
NCI-H522
  inhibition of growth at 10 µM: 14.3%
HCT-116
  inhibition of growth at 10 µM: 17%
KM12
  inhibition of growth at 10 µM: < 1%
BT-549
  inhibition of growth at 10 µM: 30.5%
K562
  inhibition of growth at 10 µM: < 1%
UACC-257
  inhibition of growth at 10 µM: < 1%
HT-29
  inhibition of growth at 10 µM: < 1%
SK-MEL-5
  inhibition of growth at 10 µM: 14.5%
MDA-MB-231
  inhibition of growth at 10 µM: 28.8%
UACC-62
  inhibition of growth at 10 µM: < 1%
MCF7
  inhibition of growth at 10 µM: < 16%

## N#Cc1c(-c2ccc(Cl)cc2)nc(NN2C(=O)CCC2=O)nc1N1CCOCC1
RXF 393
  inhibition of growth at 10 µM: < 1%
CAKI-1
  inhibition of growth at 10 µM: < 1%
DU-145
  inhibition of growth at 10 µM: < 1%
OVCAR-4
  inhibition of growth at 10 µM: < 1%
HCT-15
  inhibition of growth at 10 µM: < 1%
SF-539
  inhibition of growth at 10 µM: < 1%
786-0
  inhibition of growth at 10 µM: < 1%
SK-MEL-2
  inhibition of growth at 10 µM: < 1%
SNB-75
  inhibition of growth at 10 µM: 33.9%
HOP-92
  inhibition of growth at 10 µM: < 1%
UO-31
  inhibition of growth at 10 µM: 12.5%
NCI-H23
  inhibition of growth at 10 µM: < 1%
SW-620
  inhibition of growth at 10 µM: < 1%
SR
  inhibition of growth at 10 µM: < 1%
NCI-H226
  inhibition of growth at 10 µM: < 1%
U-251
  inhibition of growth at 10 µM: < 1%
COLO 205
  inhibition of growth at 10 µM: < 1%
OVCAR-3
  inhibition of growth at 10 µM: < 1%
SNB-19
  inhibition of growth at 10 µM: < 1%
Malme-3M
  inhibition of growth at 10 µM: < 1%
SK-MEL-28
  inhibition of growth at 10 µM: < 1%
SK-OV-3
  inhibition of growth at 10 µM: < 1%
T47D
  inhibition of growth at 10 µM: < 1%
HOP-62
  inhibition of growth at 10 µM: < 1%
MOLT-4
  inhibition of growth at 10 µM: < 1%
PC-3
  inhibition of growth at 10 µM: < 1%
SF-268
  inhibition of growth at 10 µM: < 1%
ACHN
  inhibition of growth at 10 µM: < 1%
RPMI-8226
  inhibition of growth at 10 µM: < 1%
CCRF-CEM
  inhibition of growth at 10 µM: < 1%
MDA-MB-468
  inhibition of growth at 10 µM: < 1%
A549
  inhibition of growth at 10 µM: < 1%
SN12C
  inhibition of growth at 10 µM: < 1%
NCI/ADR-RES
  inhibition of growth at 10 µM: < 1%
LOX IMVI
  inhibition of growth at 10 µM: < 1%
NCI-H522
  inhibition of growth at 10 µM: 16%
HCT-116
  inhibition of growth at 10 µM: < 1%
KM12
  inhibition of growth at 10 µM: < 1%
BT-549
  inhibition of growth at 10 µM: < 1%
K562
  inhibition of growth at 10 µM: < 1%
UACC-257
  inhibition of growth at 10 µM: < 1%
HT-29
  inhibition of growth at 10 µM: < 1%
SK-MEL-5
  inhibition of growth at 10 µM: < 1%
MDA-MB-231
  inhibition of growth at 10 µM: < 1%
UACC-62
  inhibition of growth at 10 µM: < 1%
MCF7
  inhibition of growth at 10 µM: 1%
